# Shown are actives, neighbours in structure and some others; about 1.8% of the full set was active somewhere.
# iPSC survival up = enhancers of human iPSC single-cell survival | AID 602274 | survival enhancement, % at 20 µM | hiPSC single-cell survival, ATPlite luminescence; 100% = ROCK inhibitor wells, 0% = DMSO | 0.044% of 360,000 active; in the data active = survival enhancement above about 18%;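 also: cells exposed to compounds for 16 hours before the ATP read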
# eLon inh = inhibits E. coli Lon protease. P0A9M0. purified E. coli Lon protease, fluorescence polarization. inhibition, % at 7.94 µM. 0.42% of 360,000 active. AID 602123; in the data active = inhibition above about 13%, passing the limit was not always enough;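 also: 0% = enzyme with probe and DMSO and 100% = no enzyme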
# Target sequence (P0A9M0 whole entry, looked up): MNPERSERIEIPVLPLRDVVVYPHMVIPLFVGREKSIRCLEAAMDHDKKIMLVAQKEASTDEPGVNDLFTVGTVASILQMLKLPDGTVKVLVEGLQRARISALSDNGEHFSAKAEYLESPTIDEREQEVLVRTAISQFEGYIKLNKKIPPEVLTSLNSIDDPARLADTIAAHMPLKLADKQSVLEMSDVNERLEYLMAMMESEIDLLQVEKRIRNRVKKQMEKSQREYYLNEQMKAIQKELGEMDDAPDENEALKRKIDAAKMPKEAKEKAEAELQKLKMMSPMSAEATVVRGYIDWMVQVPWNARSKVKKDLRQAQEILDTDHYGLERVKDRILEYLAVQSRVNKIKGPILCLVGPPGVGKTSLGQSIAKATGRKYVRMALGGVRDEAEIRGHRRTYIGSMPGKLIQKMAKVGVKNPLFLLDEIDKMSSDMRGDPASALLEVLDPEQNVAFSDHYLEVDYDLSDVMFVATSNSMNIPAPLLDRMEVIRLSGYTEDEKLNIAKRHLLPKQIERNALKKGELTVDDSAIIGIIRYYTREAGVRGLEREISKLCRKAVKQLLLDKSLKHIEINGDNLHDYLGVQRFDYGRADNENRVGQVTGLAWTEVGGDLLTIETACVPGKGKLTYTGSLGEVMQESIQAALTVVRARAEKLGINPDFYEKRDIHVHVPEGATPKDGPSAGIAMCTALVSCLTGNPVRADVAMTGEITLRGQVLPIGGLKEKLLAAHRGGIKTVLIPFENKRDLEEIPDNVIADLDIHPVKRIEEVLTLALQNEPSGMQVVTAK
# Tb MetRS inh = blocks T. brucei methionyl-tRNA synthetase activity; 0.4% of 360,000 active; inhibition, % at 11.9 µM; purified T. brucei MetRS, ATP depletion, Kinase-Glo luminescence;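 active = inhibition above a per-plate cutoff of the control wells' mean inhibition plus 3 SD, cut at about 5.5% in these data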;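 also: 0% = DMSO wells median and 100% = median of wells with control inhibitor compound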
#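 technique = Kinase-Glo luminescence, ATP depletion format | system = purified MetRS (methionyl-tRNA synthetase) enzyme from Trypanosoma brucei | timing = 15 min preincubation, 2 h reaction, all 25 °C | evaluation = percent inhibition versus plate control medians | dosing = single dose, 11.9 µM final nominal, 0.9% final DMSO | also added = substrates ATP, L-methionine and bulk Escherichia coli tRNA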
# MT1-MMP act inh = MT1-MMP (human) activation inhibition; HT1080 RFP-PRO-GFP cells, GFP/RFP ratio fluorescence, overnight; percent of plate control window, DMSO zero; 0.061% of 360,000 active; GFP/RFP ratio change, % at 20 µM;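 active = GFP/RFP ratio change of at least 30% with cell ATP level not reduced by more than half and red fluorescence within 50% of control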
#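 Material: RFP-PRO-GFP reporter HT1080 cells. Dosing: single-point 20 µM compound, 1% DMSO. Controls: DMSO and RFP-L50D-GFP cell wells. Timing: cells overnight before dosing, compound overnight, 37 °C, 5% CO2. Measure: GFP/RFP fluorescence ratio.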
# SKN-1 block = blocks SKN-1 activity in C. elegans; AID 624304; C. elegans VP596 Pgst-4::GFP/RFP ratio, acrylamide-induced, 24 h; inhibition, % at 21.8 µM; 0.49% of 360,000 active;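 active = interference check ratio from 0.5 to 1.5 plus GFP to RFP signal ratio inhibition reaching or exceeding a fixed threshold, cut at about 30% in these data, passing the limit was not always enough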
# PREPL inhibitor = inhibitors of human prolyl oligopeptidase-like enzyme PREPL; inhibition, % at 5.96 µM; AID 2751; recombinant PREPL, fluorescence polarization activity-based probe; 0.68% of 320,000 active;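 also: 0% = enzyme with DMSO and 100% = wells lacking enzyme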
# PREPL inh cf = confirmation of human PREPL enzyme inhibitors; shares compounds with PREPL inhibitor; recombinant PREPL, fluorescence polarization activity probe; inhibition, % at 5.96 µM; 67% of 2,000 active; AID 2803;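 also: 0% = protein with DMSO and 100% = wells lacking protein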
# The depositor's hits bear a star; . = no result shown. Rule as the data show it, unless noted: active = inhibition above about 43%; inactive = the rest.
SMILES,iPSC survival up,eLon inh,Tb MetRS inh,MT1-MMP act inh,SKN-1 block,PREPL inhibitor,PREPL inh cf
CCC[C@@H](CN1CCC[C@H]1CN1C(N)=NC[C@@H]1Cc1ccccc1)N1C[C@@H](Cc2ccccc2)N(CCCC2CCCC2)C1=N,-2.1,0.3,0.4,4.3,8.5,42.4,.
C#CCOCCOCCOCCNc1nc(N2CCN(C(=O)C(Cc3ccc(O)cc3)n3cc(C(N)CC(C)C)nn3)CC2)nc(N2CCN(C(=O)C(Cc3cc4ccccc4[nH]3)n3cc(C(N)C(C)CC)nn3)CC2)n1 (centres undefined),.,.,.,.,.,51.2*,51.4*
CCN1C(=O)CC(c2ccccc2)N(C2CCCC2)c2nc(Nc3ccc(C(=O)NC4CCN(C)CC4)cc3OC)ncc21 (centres undefined),-3.0,-42.6,-0.1,8.7,5.7,47.5*,50.3*
CS(=O)(=O)N1CCN(c2nc3ccc(Cl)cc3s2)CC1,0.6,3.5,-0.4,1.6,-1.2,1.9,.
COc1cc(O)c(C(CCN2CCCC2)c2cc(OC)c(OC)c(OC)c2)c(OC)c1 (centres undefined),-2.1,-5.5,-0.3,-2.8,-0.3,44.8*,47.5*
Cc1ccc(NS(=O)(=O)c2cc3c4c(cccc4c2)C(=O)NC3=O)cc1C,-0.8,-3.0,0.3,-50.8,23.4,44.7*,31.0
O=[N+]([O-])c1ccc(Oc2ccc(F)cc2)c2ccncc12,4.4,-6.2,0.0,-12.9,36.2*,14.6,.
COC(=O)c1ccc(S(=O)(=O)N2C3CCC2CC(NC(=O)NC2CCCCC2)C3)cc1 (centres undefined),-1.4,-7.0,-0.2,4.2,-1.8,-0.2,.
O=C(COc1cccc(Br)c1)Nc1ccc(N2CCOCC2)cc1N1CCOCC1,-0.3,3.3,-0.1,-0.1,-2.1,45.8*,36.7
CCCCN1C(=N)N([C@@H](CCC)CN2CCC[C@H]2CN2C(N)=NC[C@@H]2Cc2ccccc2)C[C@H]1Cc1ccccc1,-1.9,-4.4,-0.3,2.9,-7.0,45.3*,45.2*
O=C(CN1CCN(c2ccccn2)CC1)Nc1cc(C(F)(F)F)ccc1Cl,-1.5,7.3,-1.1,-1.0,7.6,46.9*,30.5
Cc1ccc(S(=O)(=O)CCC(=O)Nc2nc(-c3ccccn3)cs2)cc1,1.7,4.5,0.0,1.4,-7.7,6.5,.
CCC[C@@H](CN1CCC[C@H]1CN1C(N)=NC[C@H]1CC(C)C)N1C[C@@H](Cc2ccccc2)N(CCCC2CCCC2)C1=N,-1.2,1.4,0.0,1.6,12.3,49.4*,41.2
CSc1nc2ccc(NC(=O)NC(=O)c3c(F)cccc3F)cc2s1,-0.7,-0.1,-0.2,-2.0,0.2,4.8,.
Cc1ccc(CSc2ccc3nnc(-c4ccccn4)n3n2)cc1,0.2,-8.3,0.1,1.9,7.9,50.4*,38.5
CCOP(=O)(OCC)C(Nc1cc(Cl)cc(Cl)c1)c1cccc(O)c1 (centres undefined),0.5,3.1,2.1,-1.5,3.4,10.7,.
CC(=O)CCC(=O)N1CCCC(CNC(=O)c2ccc(-c3ccccc3)cc2)C1 (centres undefined),-0.6,-5.6,0.9,6.5,0.8,43.1*,35.4
Cn1ccnc1SCC(=O)N1CCN(S(=O)(=O)c2ccccc2)CC1,-0.4,8.1,-1.0,-4.6,7.9,0.9,.
N#Cc1cc([N+](=O)[O-])ccc1N1CCN(c2ccccc2O)CC1,0.8,2.9,2.9,2.0,2.2,52.6*,47.8*
Cc1cc(/C=C(/C#N)c2nc3ccccc3[nH]2)c(C)n1-c1cccc([N+](=O)[O-])c1,-3.1,-2.3,-0.8,1.6,29.2,43.6*,38.5
CC(CO)Nc1nc(SCc2ccccc2)nc2sc3c(c12)CCC3 (centres undefined),12.4,9.1,-0.9,4.3,6.0,43.7*,41.4
O=C(NCc1ccco1)c1ccc(F)c(S(=O)(=O)N2CCCCC2)c1,-0.7,-2.7,0.4,0.6,-5.3,61.0*,6.6
Cc1nn(-c2ccccc2)c(N2CCCC2)c1/C=N/NC(=O)c1ccccc1O,0.0,-3.4,0.3,-8.6,-3.0,13.2,.
CCOc1ccc(Nc2c3ccccc3nc3ccccc23)cc1,-0.7,1.5,0.3,16.6,9.3,55.8*,59.6*
CN(C)c1ccc(CN(C(=O)/C=C/c2ccccc2Cl)C2CCS(=O)(=O)C2)cc1 (centres undefined),-0.3,0.7,0.5,-1.4,-10.0,49.9*,48.5*
SMILES,iPSC survival up,eLon inh,Tb MetRS inh,MT1-MMP act inh,SKN-1 block,PREPL inhibitor,PREPL inh cf
O=C(CSCc1nc2ccccc2[nH]1)N1CCN(c2ccc(F)cc2)CC1,4.9,-5.3,1.9,-7.1,14.8,-23.6,.
COc1ccc(N2CCN(c3ncnc4c3[nH]c3ccccc34)CC2)cc1,-1.4,7.1,1.6,2.6,-14.2,51.6*,46.5*
O=c1[nH]cnc2c1ncn2C1CCC(CO)O1 (centres undefined),1.0,-7.0,-0.4,0.8,-3.9,.,.
O=[N+]([O-])c1ccc(NS(=O)(=O)c2ccc(Cl)c(Cl)c2)cc1,0.2,-1.7,0.4,4.1,8.7,.,.
Cc1ccc(C2CC(C(F)F)n3ncc(C(=O)Nc4c(C)nn(Cc5c(F)cccc5Cl)c4C)c3N2)cc1 (centres undefined),-1.9,2.2,-0.2,0.2,18.9,1.8,.
O=C(O)c1ccc(Cl)c(NC(=O)C2CCCN2S(=O)(=O)c2cccc3nsnc23)c1 (centres undefined),3.4,-5.5,-0.8,-3.3,17.0,68.6*,0.3
Fc1cccc(Cc2c(-c3ccc(Cl)cc3)nc3ccc(Br)cn23)c1,0.4,-6.5,0.0,-14.3,13.0,.,.
CC(C)N=c1cc2n(-c3ccc(Cl)cc3)c3ccccc3nc-2cc1Nc1ccc(Cl)cc1,-5.2,3.2,-1.2,-15.6,1.4,45.5*,48.2*
COc1ccc(-c2ccc(C#N)c(SCC(=O)OCc3ccccc3)n2)cc1OC,-1.0,0.0,-0.1,9.5,-6.6,57.5*,15.6
Nc1c(N2CCN(c3ccccc3)CC2)c2ccccc2oc1=O,-1.1,7.3,-1.0,-12.7,3.3,50.5*,42.1
COc1ccc2[nH]c3c(N4CCc5ccccc5C4)ncnc3c2c1,-0.2,6.3,1.5,12.8,14.9,60.1*,56.3*
Cc1ccsc1/C=N/N=C1\C(=O)Nc2ccccc21,-2.2,8.6,-0.8,0.8,10.7,52.9*,51.6*
CC1CCCC(C)N1C(=O)/C=C/c1ccc(S(=O)(=O)N2CCOCC2)cc1 (centres undefined),0.3,8.9,-0.3,2.0,10.6,.,.
CCOc1ccc(NC(=S)Nc2ccc3nsnc3c2)cc1,-0.3,-14.6,5.5,0.0,1.4,43.8*,13.1
CCOC(=O)c1c(C)[nH]c(C)c1S(=O)(=O)N(C)CC(=O)N(C)Cc1ccccc1,-0.6,1.1,0.1,-1.8,-15.0,13.3,.
COc1cccc(/C=C/c2ccc3cccc(O)c3n2)c1,-0.7,5.3,0.0,3.3,17.4,7.0,.

# Compound activity deposited in PubChem by several laboratories.
